HSF1 activator: increases HSF-1 driven luciferase reporter signal. NIH3T3-HGL HSF-1 luciferase reporter, MG132, 8 h; 100% = twice DMSO control signal. activation, % at 9 µM. hit rate 1.7% among 300,000. AID 504408;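 active means mean replicate activation of at least 50% with a set share of replicates each reaching 50%; inconclusive means only one of those two conditions met; inactive means mean below 50% and too few replicates reaching it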;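 further: 0% = median of the neutral control wells and 100% = twice that signal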
HSF1 inh: HSF1 inhibition | activity change, negative = inhibition, % at 7.5 µM (by protocol) | AID 2098 | hit rate 0.77% among 300,000 | NIH3T3-HGL HSE-luciferase, MG132-induced, luminescence 8 h; stronger effect = lower value;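 active means more than half of replicate wells show activity change below -50%, luminescence cut by over half; inconclusive means some wells, but at most half, below -50%; inactive means no replicate well below -50%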;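 further: luciferase reports HSF-1 transcriptional activity via heat shock element; 0% = median of DMSO wells and -100% = zero luminescence signal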
HCV NS3 hel inh: inhibitors of Hepatitis C virus NS3 helicase; NS3 helicase DNA unwinding, Cy5 molecular beacon fluorescence; inhibition, % at 10.9 µM; hit rate 0.56% among 290,000;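 active means inhibition above the mean of all tested compounds plus 3 SD, set per campaign, cut at about 35% in these data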;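 further: 0% = DMSO wells and 100% = thioflavine S control wells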
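Material: hepatitis C virus NS3 helicase domain fragment enzyme; measured by: Cy5 fluorescence, 0 and 60 min reads; control set: DMSO and thioflavine S; incubation: 60 min unwinding reaction at 25 °C after ATP addition; read-out basis: % inhibition from 60/0 min fluorescence ratio, DMSO 0%, thioflavine S 100%; repeats: singlicate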
HSP90 refold inh: inhibitors of HSP90 luciferase refolding in rabbit reticulocyte lysate; luciferase refolding luminescence, 3 h; inhibition, % at 5.6 µM; hit rate 0.91% among 290,000; AID 1789;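 active means inhibition above the screen-wide mean plus 3 SD, computed separately per campaign, cut at about 16% in these data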;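 further: 0% = DMSO wells and 100% = 60 µM geldanamycin wells; inhibitors lower the luminescence because luciferase stays unfolded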
Lipid droplet: modulators of hepatic lipid droplet formation. inhibition, % at 6.5 µM. AML12 mouse hepatocytes, oleate lipid droplets, BODIPY imaging. hit rate 0.4% among 240,000;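 active means lipid droplet intensity inhibited by at least 50%, with more than 500 cells counted; inconclusive means wells with under 300 cells, treated as cytotoxic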
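Assay system: AML12 hepatocytes (mouse) / Also added: 100 µM oleic acid challenge / Times: overnight treatment with compound plus oleate / Detection: high-content imaging of BODIPY-stained droplets and DAPI nuclei / Evaluation: % inhibition of lipid droplet signal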
An asterisk follows results filed as active; ? = inconclusive; . = no result given. Sampled rows, rich in hits. Any-hit rate of the full collection: about 3.8%.

SMILES	HSF1 activator	HSF1 inh	HCV NS3 hel inh	HSP90 refold inh	Lipid droplet
Cc1ccc2c(COC(=O)c3ccccc3Br)cc(=O)oc2c1	88*	44	28	3	-9
Oc1ccc(C2C[C@H]3CC[C@@H]2C3)cc1O (some centres undefined)	90*	80	15	-4	-38
O=c1c2ccccc2cnn1-c1nc2ccccc2[nH]1	-85	-83*	6	92*	8
O=C1CN(C(=O)c2ccc(Br)o2)C(c2ccc(F)cc2)c2cc(Cl)ccc2N1 (centres undefined)	55*	29	-5	2	.
O=C(CCCC(=O)c1ccc(F)cc1)c1ccc(F)cc1	81*	50	7	9	.
O=C1c2ccccc2C(=O)c2[nH]cnc21	33	13	-3	-1	7
COC(=O)/C(=C(/F)Sc1cc(C)c(O)c(C)c1)C(F)(F)F	8	5	-6	3	1
Cc1ccc(S(=O)(=O)N2CCCC(C(=O)NCCc3ccccc3)C2)cc1 (centres undefined)	-1	4	9	10	3
O=C(O)COc1ccccc1/C=C1\SC(=S)N(c2cccnc2)C1=O	-7	1	7	3	6
Cc1ccc(C(=O)Cn2nnc3ccccc32)cc1	67*	26	3	3	.
COc1ccc(NC(=O)c2onc(C)c2Cl)cc1	26	2	5	0	-1
COc1ccc(SCC(=O)c2cc(C)c(OC(=S)N(C)C)c(C)c2)cc1	4	5	-5	9	-4
CNC(=O)c1c(NC(=O)c2nc3ccccc3s2)sc2c1CCC2	55*	32	-1	3	.
Fc1ccccc1CSc1nc2ccccc2[nH]1	71*	33	8	5	12
COc1ccc(-c2ccc(=O)n(Cc3cccc([N+](=O)[O-])c3)n2)cc1	-41	-20	-7	3	52*
CCOC(=O)CN1C(=O)S/C(=C\c2ccc(-c3cccc(C(=O)O)c3C)o2)C1=O	15	1	.	.	.
COc1ccc(NC(=O)c2cnc(C)cn2)cc1-n1cnnn1	-69	-60*	9	0	-8
COc1ccc(NC(=O)CCSc2ccc(F)cc2)cc1	55*	22	-6	-1	-3
CCOC(=O)N1CCN(S(=O)(=O)CCNC(=O)c2ccc(F)cc2)CC1	4	-2	.	.	.
O=C(CN1C(=O)CC(c2ccccc2)=Nc2ccccc21)NCc1ccco1	71*	17	-7	-2	-7
Cc1ccc(C(=O)O/N=C(\c2ccccc2)c2ccncc2)cc1	29	10	-5	-1	28
CS(=O)(=O)c1nc(-c2ccc(F)cc2)cc(C(F)(F)F)n1	-92	-93*	3	2	-11
C=CCn1c(SCC(=O)Nc2cc(C)on2)nc2c([nH]c3ccccc32)c1=O	-21	7	11	3	1
Cc1nc(-c2ccc(C(=O)Nc3cccc(Br)c3)cc2)cs1	56*	14	-15	10	-7
COc1ccc(CCNC(=O)[C@H](CC(C)C)NC(=O)N2CCn3c2nc2ccccc23)cc1OC	56*	27	4	1	-46
SMILES	HSF1 activator	HSF1 inh	HCV NS3 hel inh	HSP90 refold inh	Lipid droplet
Cc1c(C(=O)Nc2ccccc2)sc2nc(-c3ccccc3)cn12	55*	26	-12	-3	32
Cc1ccc(C2C(C#N)=C(N)OC3=C2C(=O)CC(C)(C)C3)s1 (centres undefined)	7	-4	-12	4	10
COc1cccc(Nc2ncnc3sc(C)cc23)c1	69*	33	4	-6	-1
CCC(C)C(=O)Nc1nc(C)c(-c2csc(Nc3ccccc3OC)n2)s1 (centres undefined)	6	3	-3	3	.
COC(=O)c1ccc(COc2ccc(/C=N/Nc3cccc(C(=O)O)c3)cc2)cc1	9	7	0	23*	12
Cc1ccc(/C=N/NC(=O)c2nnn(-c3nonc3N)c2CN(C)C2CCCCC2)cc1	-94	-92*	2	0	-3
Cn1nc(-c2ccccc2)c(CO)c1Oc1ccc(F)cc1	7	6	-4	0	7
Cc1ccc([N+](=O)[O-])cc1NC(=O)c1c(-c2ccccc2)noc1C	-21	-2	3	3	17
CC(C)(C)NC(=O)c1cccc(NC(=O)Cc2cccs2)c1	-83	-78*	-4	-3	-5
O=C(c1cc2ccccc2o1)N(C1CC1)C1(C(=O)Nc2ccccc2)CCCC1	-6	-8	-9	1	0
Cc1ccc2nc(NC(=S)NC(=O)c3ccco3)sc2c1	36	9	21	2	1
O=C(NNC(=S)Nc1ccc(Cl)cc1)c1ccccc1OC(F)F	59*	19	2	-2	-67
Cc1cc(Cl)ccc1C(=O)C1CCCN(C(=O)c2cncs2)C1 (centres undefined)	-1	2	7	-6	-4
Cc1ccc(OCC(O)CN2C(=O)NC(C)(C)C2=O)c(C)c1 (centres undefined)	6	-1	14	1	2
CCOC(=O)N1CCN(C(=O)c2cn(C)c3ccc(S(=O)(=O)N4CCC(C)CC4)cc3c2=O)CC1	-4	-3	-8	4	5
O=C1CC2(CCN(C(=O)c3cccc([N+](=O)[O-])c3)CC2)Oc2ccccc21	-5	-8	.	.	.
COc1cc(/C=C/C(=O)Nc2cccc(S(=O)(=O)NC3=NCCCCC3)c2)ccc1OCC#N	-18	-7	.	.	.
Fc1ccc(Nc2ccc3ccccc3n2)c(F)c1	-22	0	2	34*	-6
C=CCSC1=C(C#N)C(c2cccc(OC)c2)CC(=O)N1 (centres undefined)	51*	8	-7	0	3
Cc1nc2ccccn2c1-c1ccnn1S(=O)(=O)c1ccc(F)cc1	-71	-67*	-5	1	-17
CC12c3ccccc3C(c3ccccc31)C1C(=O)N(Cc3cccnc3)C(=O)[C@H]12 (some centres undefined)	70*	29	-9	2	-6
O=C(O)CCSc1ncnc2sc(-c3ccccc3)cc12	-65	-64*	3	12	-3
CC(C)CC(=O)N1CCN(Cc2ccc(C(F)(F)F)cc2)CC1	-5	0	-8	-2	14
COc1ccccc1-c1nc(C#N)c(N2CCN(Cc3ccccc3)CC2)o1	40	17	-16	0	-8
O=C(Nc1cccc(F)c1)C1CCN(C(=O)NCc2ccccc2)CC1	3	-1	5	-3	9
O=C(CN(Cc1ccccc1Cl)S(=O)(=O)c1ccc(Cl)cc1)N/N=C/c1ccc(C(=O)O)cc1	-89	-86*	21	0	8
CCOC(=O)CC1(NC(=O)C2CCC(=O)N(Cc3ccccc3OC)C2)CCCCC1 (centres undefined)	23	5	6	-2	35
CC(C)(C)Cc1nnc(NS(=O)(=O)c2ccc(F)cc2)s1	-65	-53*	26	0	.
Cn1cc(-c2nnc(-c3ccccc3)o2)c2ccccc21	66*	35	3	-4	.
C/C(=N\NC(=S)Nc1ccccc1C)c1ccc(O)cc1	-12	1	-6	-1	0

Source: PubChem BioAssay (several laboratories)
